Results taken from ChEMBL document CHEMBL6127151, “Cyclic Peptide C5aR1 Antagonist Design Using Solution Conformational Analysis Derived from Residual Dipolar Couplings” (ACS Med Chem Lett, 2024).

Experiments:
[1] = target: T1, C5a anaphylatoxin chemotactic receptor 1 (Homo sapiens) (UniProt P21730); test: Binding affinity to C5aR1 receptor (unknown origin) assessed as binding constant; conditions: time 10.0 min
T1 sequence (whole entry): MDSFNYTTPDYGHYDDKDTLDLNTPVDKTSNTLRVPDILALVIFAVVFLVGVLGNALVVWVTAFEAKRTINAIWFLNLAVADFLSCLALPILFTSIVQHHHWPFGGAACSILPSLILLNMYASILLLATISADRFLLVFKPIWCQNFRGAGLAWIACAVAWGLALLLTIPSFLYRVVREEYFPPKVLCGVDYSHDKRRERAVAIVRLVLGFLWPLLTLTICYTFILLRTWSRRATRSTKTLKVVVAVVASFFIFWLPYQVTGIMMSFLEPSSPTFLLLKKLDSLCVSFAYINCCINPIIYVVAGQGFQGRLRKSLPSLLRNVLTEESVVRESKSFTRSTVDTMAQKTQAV

[2] = Passive permeability across apical to basolateral side in dog RRCK cells incubated for 30 mins; type: ADME, cell-based, Canis lupus familiaris, MDCKII-LE; conditions: MDCK, read-out: permeability
Procedure, shortened: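 Passive absorptive permeability was measured from the apical to the basolateral side in RRCK cells after a 30 min preincubation. Values are reported as the mean, in 10–6 cm/s.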

Row | SMILES | Papp A→B at 0.5 h [2] [×10⁻⁶ cm/s] | Kb ([1]; filed as antagonist) [nM] | Kb [1] [nM]
1 | C[C@@H](Cc1ccccc1)C(=O)N[C@@H]1C(=O)N2CCC[C@H]2C(=O)N[C@H](CC2CCCCC2)C(=O)N[C@@H](Cc2ccc(F)cc2)C(=O)N[C@@H](Cc2ccccc2)C(=O)N2CCC1CC2 | 6.5 | 82.8 | 
2 | C[C@@H](Cc1ccccc1)C(=O)N[C@H]1CCN(C)C(=O)C[C@H](Cc2ccccc2)NC(=O)[C@H](Cc2ccc(F)cc2)N(C)C(=O)[C@@H](CC2CCCCC2)NC(=O)[C@@H]2CCCN2C1=O | 2.1 | 127 | 
3 | C[C@@H](Cc1ccccc1)C(=O)N[C@H]1CCCN(C)C(=O)[C@H](Cc2ccccc2)NC(=O)[C@H](Cc2ccc(F)cc2)NC(=O)[C@@H](CC2CCCCC2)NC(=O)[C@@H]2CCCN2C1=O | 2.6 | 36.3 | 
4 | CCCC[C@H]1C(=O)N(C)CCC[C@H](NC(=O)[C@@H](C)Cc2ccccc2)C(=O)N2CCC[C@H]2C(=O)N[C@H](CC2CCCCC2)C(=O)N[C@@H](Cc2ccc(F)cc2)C(=O)N1C | 4.2 |  | > 9500
5 | CCCC[C@@H]1NC(=O)[C@H](Cc2ccc(F)cc2)NC(=O)[C@@H](CC2CCCCC2)N(C)C(=O)[C@@H]2CCCN2C(=O)[C@@H](NC(=O)[C@@H](C)Cc2ccccc2)CCCN(C)C1=O | 4.4 |  | > 10000
6 | C[C@@H](Cc1ccccc1)C(=O)N[C@H]1CCN(C)C(=O)C[C@H](Cc2ccccc2)NC(=O)[C@H](Cc2ccc(F)cc2)NC(=O)[C@@H](CC2CCCCC2)NC(=O)[C@@H]2CCCN2C1=O | 5 | 5.52 | 

Now from value to compound, other results behind:

Row | Papp A→B at 0.5 h [2] [×10⁻⁶ cm/s] | SMILES | Kb ([1]; filed as antagonist) [nM] | Kb [1] [nM]
7 | 5.5 | C[C@@H](Cc1ccccc1)C(=O)N[C@H]1CCCN(C)C(=O)[C@H](Cc2ccccc2)NC(=O)[C@H](Cc2ccc(F)cc2)NC(=O)[C@@H](CC2CCCCC2)NC(=O)[C@H]([C@@H](C)O)NC1=O | 38.9 | 
8 | 11.1 | C[C@@H](Cc1ccccc1)C(=O)N[C@H]1CCCN(C)C(=O)[C@H](Cc2ccccc2)NC(=O)[C@H](Cc2ccc(F)cc2)NC(=O)[C@@H](CC2CCCCC2)NC(=O)[C@@H]2CCN2C1=O | 57.5 | 
9 | 0.4 | CCN1CC[C@H](NC(=O)c2ccnn2-c2ccccc2)C(=O)N[C@@H]([C@@H](C)O)C(=O)N[C@@H](CC(C)C)C(=O)N[C@@H](Cc2ccc(F)cc2)C(=O)N[C@@H](Cc2ccccc2)CC1=O | 54 | 
10 | 3.4 | C[C@@H](Cc1ccccc1)C(=O)N[C@H]1CC[C@H]2CCCN2C(=O)[C@H](Cc2ccccc2)NC(=O)[C@H](Cc2ccc(F)cc2)NC(=O)[C@@H](CC2CCCCC2)NC(=O)[C@@H]2CCCN2C1=O | 46.5 | 
11 | 2.6 | CCCC[C@@H]1NC(=O)[C@H](Cc2ccc(F)cc2)N(C)C(=O)[C@@H](CC2CCCCC2)NC(=O)[C@@H]2CCCN2C(=O)[C@@H](NC(=O)[C@@H](C)Cc2ccccc2)CCCN(C)C1=O |  | > 10000
